Measured values gathered from unrelated publications.
Target: Serine/threonine-protein kinase PAK 6 (PAK6, Homo sapiens, UniProt Q9NQU5)

| Compound | test | conditions | measurement | value |
| --- | --- | --- | --- | --- |
| Cc1nn(C)cc1-c1nc2c(N3CCN(Cc4ccc(Cl)cc4)CC3)c(Cl)cnc2[nH]1 | binding, competition with immobilised ligand | 1 µM | remaining binding | 100% |
| Cn1cc(-c2cccc(N3CCc4c(sc5c4CC(C)(C)C5)C3=O)c2CO)cc(Nc2ccncn2)c1=O | enzyme activity, inhibitor | 1 µM | inhibition | -7% |
| COc1ncccc1-c1cnn2ccc(N3CCN(C(=O)OC(C)C)CC3)nc12 | binding, competition with immobilised ligand | 1 µM | remaining binding | 97% |
| O=c1[nH]c2ccccc2n1C1CCN(Cc2ccc(-c3[nH]c4cc5ncnc5cc4nc3-c3ccccc3)cc2)CC1 | cell-free assay | 0.5 µM | remaining signal | 109% |
| Cn1cncc1[C@](O)(COc1ccc(C#N)cc1-c1ccc(OC(F)(F)F)cc1)c1ccc(C#N)cc1 | cell-free assay, competition with immobilised ligand | 1 µM | remaining binding | 98% |
| Cn1cc(-c2cc(F)cc(N3CCn4c(cc5c4CCCC5)C3=O)c2CO)cc(Nc2ccc(N3CCN(C4COC4)CC3)cn2)c1=O | enzyme activity, inhibitor | 0.1 µM | inhibition | 22% |
| COc1cc(Nc2ncc(F)c(Nc3ccc4c(n3)NC(=O)C(C)(C)O4)n2)cc(OC)c1OC | binding, competition with immobilised ligand | 10 µM | inhibition | 96% |
| Nc1ncc(-c2nc(N3CCOCC3)nc(N3CCOCC3)n2)c(C(F)F)n1 | binding, competition with immobilised ligand | 10 µM | remaining binding | 79% |
